# This is a sample that favours compounds with a hit; in the whole collection about 2.8% have one here.
# EP2 mod = EP2 receptor modulators, cAMP readout, primary screen, cell-based, HTRF cAMP, PGE2 stimulation; Prostaglandin E2 receptor EP2 subtype (Homo sapiens), P43116; EP2-expressing cells, cAMP HTRF FRET, PGE2 co-stimulation; induction, % at 25 µM; actives 0.83% (n = 260,000); AID 940, 2007;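 active = compounds whose cAMP rise, as percent of the full-agonist control response, exceeds 60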;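 note: rat C6 glioma line stably carrying human EP2 under a CMV promoter; the protocol text gives 20 µM as final concentration; 100% = response of wells given 1 µM PGE2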
# Target sequence (P43116 whole entry, looked up): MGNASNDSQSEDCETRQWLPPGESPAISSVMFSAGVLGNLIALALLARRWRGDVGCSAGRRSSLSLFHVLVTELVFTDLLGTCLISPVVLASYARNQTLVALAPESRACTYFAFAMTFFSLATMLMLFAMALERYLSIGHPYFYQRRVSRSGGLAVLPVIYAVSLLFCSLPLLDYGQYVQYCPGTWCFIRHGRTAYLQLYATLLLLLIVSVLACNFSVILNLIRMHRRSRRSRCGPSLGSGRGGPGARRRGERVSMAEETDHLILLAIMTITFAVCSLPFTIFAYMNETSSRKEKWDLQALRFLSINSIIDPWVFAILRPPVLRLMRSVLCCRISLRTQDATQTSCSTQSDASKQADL
# NPY1 pot ag = NPY-Y1 receptor potentiators or agonists, primary screen, cell-based | activation, % at 3.6 µM | NPY-Y1 expressing cells, potentiator/agonist activation | actives 0.37% (n = 220,000) | AID 1304, 2008; in the data active = activation above about 33%, passing the limit was not always enough;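 note: cells stimulated with NPY at EC10 then isoproterenol at EC100; 0% = low agonist plus stimulus and 100% = saturating agonist plus stimulus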
# PGE2 EP2 inh = human EP2 receptor antagonists, primary screen, TR-FRET cAMP, C6 glioma cells; Prostaglandin E2 receptor EP2 subtype (Homo sapiens), P43116; C6 glioma cells expressing human EP2; cells stimulated with saturating PGE2; inhibition, % at 25 µM; actives 0.52% (n = 260,000); AID 1422, 2008;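 active = percent inhibition above 40 after rounding to a whole number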;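 note: rat C6 glioma host cells with rolipram phosphodiesterase inhibitor present; the protocol text gives 20 µM as final concentration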
# NPY-Y2 antag = NPY-Y2 receptor antagonists, primary screen, cell-based. Neuropeptide Y receptor type 2 (Homo sapiens), P49146. NPY-Y2 expressing cells, antagonist mode. inhibition, % at 2.7 µM. actives 0.99% (n = 140,000). AID 793, 2007; in the data active = inhibition above about 17%;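 note: 0% = vehicle with agonist challenge and 100% = reference antagonist with challenge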
# NPY-Y1 antag = NPY-Y1 receptor antagonists, primary screen, cell-based; Neuropeptide Y receptor type 1 (Homo sapiens), P25929; HEK293-CNG Y1 cells, membrane potential fluorescence; NPY at EC95, then isoproterenol; inhibition, % at 3.6 µM; actives 1% (n = 200,000);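 active = inhibition above the campaign mean inhibition of all tested compounds plus 3 SD, cut at about 20% in these data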;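 note: 0% = DMSO wells given NPY plus isoproterenol and 100% = isoproterenol alone without NPY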
#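 Test system – HEK293 Y1/CNG channel cell line · Also added – NPY agonist 25 nM, then isoproterenol 1 µM plus Ro 20-1724 25 µM · Compound dosing – one concentration, 3.6 µM, in 0.4% DMSO · Schedule – compound incubation 1 h at room temperature, readout 45 min post-stimulation · Technique – fluorescence, membrane potential probe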
# NPY-Y2 PAM-ag = NPY-Y2 potentiators or agonists, primary screen, cell-based; AID 1359, 2008; cells expressing NPY-Y2, potentiator/agonist read-out; actives 0.45% (n = 220,000); Neuropeptide Y receptor type 2 (Homo sapiens), P49146; activation, % at 3.6 µM; in the data active = activation above about 27%;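 note: cells stimulated with NPY near EC25 plus isoproterenol at EC100; 0% = vehicle plus submaximal agonist and 100% = vehicle plus saturating agonist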
# * hit, by the source's call; x = no result shown; ! = not confirmed by another sample.
SMILES,EP2 mod,NPY1 pot ag,PGE2 EP2 inh,NPY-Y2 antag,NPY-Y1 antag,NPY-Y2 PAM-ag
O=[N+]([O-])c1ccc(N=Nc2c(Cl)cc(O)cc2Cl)cc1,-64,67*,15,x,x,65*
CC(C)(C)c1cc(CN(CCO)CCO)c(O)c(C(C)(C)C)c1,1,12,8,x,x,2
COc1cc(C(c2nnnn2C(C)(C)C)N2CCN(C3CCCC3)CC2)cc(OC)c1OC (stereo not drawn),-16,x,10,x,x,x
CCc1cc2cc3c(cc2nc1SCC(=O)NNC(=O)c1ccccc1)OCO3,38,x,27,x,x,x
CCC(=O)N1CCN(c2ccc(NC(=O)c3ccc([N+](=O)[O-])o3)cc2)CC1,-37,6,46*,x,-2,-10
Cc1cc2nc(SCC(=O)N(C)C)c3c(c2cc1C)CCCC3,62*,6,13,4,1,14
Cc1ccc(NC(=O)CSc2nnc3c(n2)[nH]c2ccc(C)cc23)c(C)c1,-27,x,7,x,x,x
COc1cc2c(cc1OC)CN(c1nc(CN3CCCCC3)nc3sc4c(c13)CCCC4)CC2,17,-69,6,20*,23*,-15
C=CCNC(=O)CSc1nc2c(C)ccc(C)c2cc1C#N,27,x,11,x,x,x
Cc1ccc(-c2nc(NC(=O)c3nn(C)cc3[N+](=O)[O-])sc2C)cc1,-60,-8,22,-3,2,0
CCCNC(=O)Cn1c(=O)n(Cc2cccs2)c2ncccc21,20,x,x,x,x,x
Cc1ccc(-n2c(SCC(=O)NC3CCCC3)nnc2-c2cccnc2)cc1,-15,x,16,x,x,x
O=C(COC(=O)c1ccco1)Nc1cc(Cl)ccc1Cl,-7,x,8,x,x,x
Cc1ccc(N(CC(=O)N/N=C/c2cc(C)n(-c3ccccc3)c2C)S(C)(=O)=O)c(C)c1,22,-9,17,-1,4,2
CCN(CC)C(=O)N1CCC(c2nc(C)ncc2-c2cc(C)no2)CC1,2,x,x,x,x,x
COc1cc(/C=N/NC(=O)C(Cc2c[nH]c3ccccc23)NC(=O)OCC(C)C)cc([N+](=O)[O-])c1O (stereo not drawn),1,-6,7,-2,7,0
COc1ccc(S(=O)(=O)N2CCOCC2)cc1NC(=O)CN1CCC(Cc2ccccc2)CC1,32,-23,2,32*,40*,-34
Cc1cc(C(F)F)n2ncc(C(=O)N3CCN(Cc4ccco4)C[C@@H]3C(C)C)c2n1,-20,x,x,x,x,x
CCN(CC)c1ccc(/C=N/NC(=O)c2cccc(S(=O)(=O)Nc3ccccc3OC)c2)c(O)c1,-50,47*,8,-1,-9,35*
COC(=O)C1C(=O)C2=C(CC1C)Nc1ccccc1NC2c1cccc(Cl)c1Cl (stereo not drawn),-3,x,8,x,x,x
C=CCNC(=S)N(Cc1ccccc1)Cc1ccccc1,61*,2,5,x,0,10
CCC(=O)Oc1ccc2c(C)cc(=O)oc2c1C(=O)CC,4,-1,4,x,x,-1
Brc1cccc(Cn2c(-c3cncs3)nc3ccccc32)c1,61*,-22,10,5,13,-13
C=CCn1c2cc(C)sc2c2cnn(CC(=O)NC(C)C)c(=O)c21,-1,x,x,x,x,x
C=CCn1cc(/C=N/Nc2nc3ccccc3[nH]2)c2ccccc21,-66,48*,24,-3,-7,47*
SMILES,EP2 mod,NPY1 pot ag,PGE2 EP2 inh,NPY-Y2 antag,NPY-Y1 antag,NPY-Y2 PAM-ag
O=C(c1n[nH]c2c1CCC2)N1C2CCC1CC(c1ccc(F)cc1)C2 (stereo not drawn),-26,x,x,x,x,x
CCc1ccccc1NC(=O)CN1C(=O)C2CCCN2c2ncc(Cl)cc21 (stereo not drawn),-4,-7,14,23*,33*,-33
CCOc1cccc(/C=C/c2[nH]c(=O)[nH]c(=O)c2[N+](=O)[O-])c1O,-24,x,6,x,x,x
CC(=O)c1ccc(Oc2cc(C)nc(NCc3ccccc3)n2)cc1,15,9,7,3,-3,0
CC(C)(C)NC(=O)CSc1nc2cc3c(cc2cc1Cc1ccccc1)OCO3,81*,x,10,x,x,x
CC(=O)c1cccc(NC(=O)CSc2nnc(-c3ccco3)o2)c1,-16,x,14,x,x,x
O=C(NC1CCCCCC1)c1cc(S(=O)(=O)N2CCCCC2)ccc1N1CCOCC1,-44,-1,3,x,21*,-2
Cc1ccc(-n2nc(C)c3cc(C(=O)O)sc32)cc1,-5,-3,12,5,8,2
Cc1ccc(-n2c(SCC(=O)N3CCCC(C)C3)nnc2-c2ccco2)cc1 (stereo not drawn),16,x,93*,x,x,x
CCOC(=O)/C=C/C(=O)Nc1cccc([N+](=O)[O-])c1,-1,1,131*,4,-1,-4
COc1ccc(-c2cc(C(F)(F)F)n3nc(C(=O)Nc4cc(C)on4)cc3n2)cc1OC,8,-6,x,2,6,-18
CCOC(=O)C1CCCN(C(=O)c2cnn3c(C(F)F)cc(-c4ccc(C)cc4)nc23)C1 (stereo not drawn),-30,-33,15,26*,30*,-1
Cc1sc2ncnc(SCC(=O)Nc3ccccc3-c3ccccc3)c2c1C,84*,x,5,x,x,x
CCCC(=O)Nc1cnc(NC(=O)c2ccc(Cl)cc2)cc1C,6,x,8,x,x,x
CC1CCCCN1c1nc(-c2ccncc2)nc2ccccc12 (stereo not drawn),65*,-48,22,8,-1,-9
C/C(Cl)=C/Cn1c(N2CCNCC2)nc2c1c(=O)n(C)c(=O)n2C,-35,x,8,x,x,x
C[C@]12CC[C@H](O)C[C@@H]1CC[C@H]1[C@H]2CC[C@]2(C)[C@@H]1CC[C@H]2c1cc(C(F)(F)F)n[nH]1,-19,x,55*,x,x,x
O=C(NNc1c2ccccc2nc2ccccc12)c1cccc(O)c1,-8,0,17,1,-6,0
Cc1ccc(CNC(=O)/C=C/c2ccc(S(=O)(=O)NCc3ccco3)cc2)cc1,-96,-8,8,11,1,-7
COc1ccc2cc(C#N)c(SCC(=O)N3CC(=O)Nc4ccccc43)nc2c1,73*!,-2,31,x,x,2
CCN1/C(=C/c2ccc3cccc(C)c3[n+]2CCCS(=O)(=O)[O-])C=Cc2cc(C)ccc21,-40,x,9,x,x,x
COc1ccc(C(=O)CCN2CCCCCC2)cc1,2,15,7,-1,0,-9
